23 compounds from ChEMBL document CHEMBL1141192 (J Med Chem, 2005) can be followed below.

One data set deals with Adenosine kinase (Homo sapiens, UniProt P55263). In words: Inhibitory activity against recombinant human adenosine kinase.
The next data set concerns Rattus norvegicus. In words: Inhibition of the licking and biting response at 20 mg/kg, po in rat by formalin paw antinociceptive assay. It counts as functional. Conditions: Sprague-Dawley. The method, boiled down:
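Screening: fasted male SD rats (105–115 g), three per compound, 20 mg/kg po in 0.1% MC 15 min before 2% formalin (50 μL s.c., right hindpaw). Licking/biting scored 5 s per 30 s; percent inhibition reported for 2nd phase (15–30 min); positive control 5 mg/kg po each run.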

A short description of data set [1]: Solubility in water at pH 7.4.

In brackets after ≈: the same amount, converted by molar mass.

Sequence of Adenosine kinase (P55263 whole entry): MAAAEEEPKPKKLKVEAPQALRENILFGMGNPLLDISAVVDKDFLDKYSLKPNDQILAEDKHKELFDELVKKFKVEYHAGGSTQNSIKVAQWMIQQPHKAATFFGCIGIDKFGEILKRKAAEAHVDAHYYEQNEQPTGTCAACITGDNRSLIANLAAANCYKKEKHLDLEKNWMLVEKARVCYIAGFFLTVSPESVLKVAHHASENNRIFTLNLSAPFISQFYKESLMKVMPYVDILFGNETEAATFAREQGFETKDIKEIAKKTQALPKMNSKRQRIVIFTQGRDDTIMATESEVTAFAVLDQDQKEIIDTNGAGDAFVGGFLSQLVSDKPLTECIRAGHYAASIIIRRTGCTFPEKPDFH

For the compound `C[C@H]1O[C@@H](n2cc(-c3ccccc3)c3c(NCC(=O)NC4CCCC4)ncnc32)[C@H](O)[C@@H]1O`, the IC50 (usually the point on the concentration scale where inhibition reaches its midpoint) on Adenosine kinase stood at 1 nM. Moreover, in the data set with Rattus norvegicus, 20 mg/kg produced 16% inhibition in vivo. Moreover, in data set [1], the concentration in solution (solubility) was 6 µg/mL (≈ 13.3 µM). With `CC(C)CNc1ncnc2c1c(-c1ccccc1)cn2[C@@H]1O[C@H](C)[C@@H](O)[C@H]1O`, the IC50 at Adenosine kinase was found to be 140 nM. Also, the solubility (in general, how much of the substance goes into solution per volume) in data set [1] turned out to be 3 µg/mL (≈ 7.84 µM). Consider `O=C(CNc1ncnc2c1c(-c1ccccc1)cn2[C@@H]1O[C@H](CO)[C@@H](O)[C@H]1O)NC1CC1`, for which the IC50 at Adenosine kinase came to 3 nM. Further, in the data set with Rattus norvegicus, the inhibition in vivo (as a rule, how much of the control response was suppressed) at 20 mg/kg was found to be 21%. The concentration in solution in data set [1] (solubility) was 76 µg/mL (≈ 173 µM). For `C[C@H]1O[C@@H](n2cc(-c3ccccc3)c3c(NCC(=O)NC4CCC4)ncnc32)[C@H](O)[C@@H]1O`, the IC50 at Adenosine kinase turned out to be 1.3 nM. In the data set on Rattus norvegicus, this compound displayed an inhibition in vivo at 20 mg/kg of 60%. For the same compound, in data set [1], the concentration in solution (solubility) came to 44 µg/mL (≈ 101 µM). Take `C[C@H]1O[C@@H](n2cc(-c3ccccc3)c3c(NCC(=O)N(C)C4CC4)ncnc32)[C@H](O)[C@@H]1O`: the IC50 on Adenosine kinase was 460 nM. In addition, the concentration in solution in data set [1] (solubility) was 105 µg/mL (≈ 240 µM). For the compound `C[C@H]1O[C@@H](n2cc(-c3ccccc3)c3c(NCC(N)=O)ncnc32)[C@H](O)[C@@H]1O`, the IC50 at Adenosine kinase is 2 nM. This compound yielded a solubility in data set [1] of 750 µg/mL (≈ 1960 µM). As to `CCCNc1ncnc2c1c(-c1ccccc1)cn2[C@@H]1O[C@H](C)[C@@H](O)[C@H]1O`, the IC50 on Adenosine kinase came to 100 nM. Further, in data set [1], the solubility stood at 16 µg/mL (≈ 43.4 µM). As for `CCNC(=O)CNc1ncnc2c1c(-c1ccccc1)cn2[C@@H]1O[C@H](C)[C@@H](O)[C@H]1O`, the IC50 on Adenosine kinase was 40 nM. In the data set with Rattus norvegicus, this compound had an inhibition in vivo at 20 mg/kg of 52%. Further, in data set [1], the solubility worked out at 140 µg/mL (≈ 340 µM). As to `C[C@H](Nc1ncnc2c1c(-c1ccccc1)cn2[C@@H]1O[C@H](C)[C@@H](O)[C@H]1O)C(=O)NC1CC1`, at Adenosine kinase, the IC50 came out at 530 nM. Besides, in data set [1], the solubility was 480 µg/mL (≈ 1100 µM).

For `C[C@H]1O[C@@H](n2cc(-c3ccccc3)c3c(Nc4ccccc4)ncnc32)[C@H](O)[C@@H]1O`, in data set [1], the solubility is < 0.05 µg/mL. `C[C@H]1O[C@@H](n2cc(-c3ccccc3)c3c(NCC4CC4)ncnc32)[C@H](O)[C@@H]1O`: at Adenosine kinase, the IC50 stood at 45 nM. In addition, in data set [1], the solubility is 0.1 µg/mL (≈ 0.263 µM). The corresponding values for `C[C@H]1O[C@@H](n2cc(-c3ccccc3)c3c(NC4CC4)ncnc32)[C@H](O)[C@@H]1O` are 380 nM and 36 µg/mL (≈ 98.2 µM). With `CNC(=O)Nc1ncnc2c1c(-c1ccccc1)cn2[C@@H]1O[C@H](C)[C@@H](O)[C@H]1O`, at Adenosine kinase, the IC50 stood at 27 nM. In addition, in data set [1], the concentration in solution (solubility) came to 32 µg/mL (≈ 83.5 µM). On to `O=C(CNc1ncnc2c1c(-c1ccccc1)cn2[C@@H]1OC[C@@H](O)[C@H]1O)Nc1ccccc1`, for which the IC50 on Adenosine kinase came to 0.6 nM. Further, the inhibition in vivo at 20 mg/kg in the data set with Rattus norvegicus stood at 37%.

Turning to `C[C@H]1O[C@@H](n2cc(-c3ccccc3)c3c(Nc4ccc(F)cc4)ncnc32)[C@H](O)[C@@H]1O`, the solubility in data set [1] was < 0.05 µg/mL. As for `CCCOC(=O)Nc1ncnc2c1c(-c1ccccc1)cn2[C@@H]1O[C@H](C)[C@@H](O)[C@H]1O`, the IC50 at Adenosine kinase amounted to 4 nM. Consider `COCCCNC(=O)CNc1ncnc2c1c(-c1ccccc1)cn2[C@@H]1O[C@H](C)[C@@H](O)[C@H]1O`, for which the IC50 on Adenosine kinase was found to be 2 nM. Moreover, 20 mg/kg produced 24% inhibition in vivo in the data set with Rattus norvegicus. With `C[C@H]1O[C@@H](n2cc(I)c3c(NCC(=O)NC4CC4)ncnc32)[C@H](O)[C@@H]1O`, at Adenosine kinase, the IC50 was found to be 880 nM. This compound also displayed a solubility in data set [1] of 5 µg/mL (≈ 10.6 µM). In the case of `O=C(CNc1ncnc2c1c(-c1ccccc1)cn2COCCO)NC1CC1`, the IC50 on Adenosine kinase came out at 1700 nM. The same compound had a solubility in data set [1] of 270 µg/mL (≈ 708 µM). In the case of `C[C@@H](Nc1ncnc2c1c(-c1ccccc1)cn2[C@@H]1O[C@H](C)[C@@H](O)[C@H]1O)C(=O)NC1CC1`, the IC50 on Adenosine kinase was found to be 2500 nM.

On to `O=C(CNc1[nH]cnc2ncc(-c3ccccc3)c1-2)NC1CC1`, for which, on Adenosine kinase, the IC50 was > 10000 nM. Consider `C[C@H]1O[C@@H](n2cc(-c3ccccc3)c3c(NCCC(N)=O)ncnc32)[C@H](O)[C@@H]1O`, for which, at Adenosine kinase, the IC50 is 2500 nM. Turning to `C[C@H]1O[C@@H](n2cc(-c3ccccc3)c3c(NCC(=O)NCCN(C)C)ncnc32)[C@H](O)[C@@H]1O`, on Adenosine kinase, the IC50 was determined as 300 nM. Besides, in data set [1], the solubility is > 1000 µg/mL.
